In ChEMBL document CHEMBL3616430, “Discovery, synthesis and biochemical profiling of purine-2,6-dione derivatives as inhibitors of the human poly(A)-selective ribonuclease Caf1” (Bioorg Med Chem Lett, 2015):
Activity calls are given as the source filed them. The rule behind the calls is not given here.

Molecular target: CCR4-NOT transcription complex subunit 6 (Homo sapiens) (UniProt Q9ULM6)
Assay: Inhibition of Ccr4 (unknown origin) at 30 uM by fluorescence-based assay
Procedure, shortened: (§1)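 Fluorescence-based ribonuclease activity assay with Ccr4, using one compound concentration per reaction (30, 10 or 3 μM, as in each line). The reactions compared were a no-enzyme control, a complete reaction with enzyme, and a complete reaction plus compound. Data are shown with standard deviation error bars.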

Chain of CCR4-NOT transcription complex subunit 6 (Homo sapiens) (Q9ULM6 whole entry, one chain of several): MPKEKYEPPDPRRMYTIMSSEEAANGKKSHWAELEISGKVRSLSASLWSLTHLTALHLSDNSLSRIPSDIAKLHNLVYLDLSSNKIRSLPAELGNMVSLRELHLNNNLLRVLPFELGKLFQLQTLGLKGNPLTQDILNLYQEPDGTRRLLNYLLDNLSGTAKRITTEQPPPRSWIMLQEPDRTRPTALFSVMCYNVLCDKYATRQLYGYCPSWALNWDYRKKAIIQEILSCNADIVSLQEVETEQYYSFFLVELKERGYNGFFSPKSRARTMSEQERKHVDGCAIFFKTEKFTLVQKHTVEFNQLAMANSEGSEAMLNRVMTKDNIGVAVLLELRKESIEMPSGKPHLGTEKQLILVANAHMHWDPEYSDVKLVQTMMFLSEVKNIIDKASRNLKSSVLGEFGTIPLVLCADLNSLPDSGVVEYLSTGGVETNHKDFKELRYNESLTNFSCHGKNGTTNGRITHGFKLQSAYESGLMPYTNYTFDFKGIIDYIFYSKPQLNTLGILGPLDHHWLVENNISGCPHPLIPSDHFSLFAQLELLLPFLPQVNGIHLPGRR

inhibition, inactive:
O=c1[nH]c2ncn(Cc3cccnc3)c2c(=O)n1O, O=c1[nH]c2ncn(Cc3ccccc3)c2c(=O)n1O, CCCCCCCCCn1c(=O)n(O)c(=O)c2c1ncn2CCc1ccccc1, CCCCCn1c(=O)n(O)c(=O)c2c1ncn2CCc1ccccc1, O=c1[nH]c2ncn(Cc3ccncc3)c2c(=O)n1O, O=c1[nH]c2ncn(C3CCCCC3)c2c(=O)n1O, CCn1c(=O)n(O)c(=O)c2c1ncn2CCc1ccccc1, O=c1[nH]c2ncn(Cc3ccccn3)c2c(=O)n1O, Cn1c(=O)n(O)c(=O)c2c1ncn2CCc1ccccc1, O=c1c2c(ncn2CCc2ccccc2)n(CCCc2ccccc2)c(=O)n1O

Molecular target: CCR4-NOT transcription complex subunit 6 (Homo sapiens) (UniProt Q9ULM6)
Assay: Inhibition of Ccr4 (unknown origin) at 10 uM by fluorescence-based assay
Procedure, shortened: as §1

inhibition, inactive:
O=c1[nH]c2ncn(CCOc3ccccc3)c2c(=O)n1O, O=c1[nH]c2ncn(CCc3cccs3)c2c(=O)n1O, O=c1[nH]c2ncn(CCc3ccccn3)c2c(=O)n1O, O=c1[nH]c2ncn(CCc3ccccc3)c2c(=O)n1O

Molecular target: CCR4-NOT transcription complex subunit 6 (Homo sapiens) (UniProt Q9ULM6)
Assay: Inhibition of Ccr4 (unknown origin) at 3 uM by fluorescence-based assay
Procedure, shortened: as §1

inhibition, inactive:
CN(C)CCCn1c(=O)n(O)c(=O)c2c1ncn2CCc1ccccc1, CC(C)CCCn1c(=O)n(O)c(=O)c2c1ncn2CCc1ccccc1
